Like-named read-outs stand apart in the source and are kept apart here.
How the values were obtained:
[1] = Plasma teriparatide acetate pharmacokinetics after subcutaneous injection; assay type: in vivo, human
Procedure, shortened: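 Vials were reconstituted in saline at use. 28.2 μg was given sc into the abdomen; 56.5 μg sc into the upper arm, in Cohort 1 with saline at the other site. Plasma was drawn pre-dose and at 0.25–6 h post-dose on days 1 and 36, frozen, and assayed centrally by IRMA (LLOQ 21.46 pg/mL). Noncompartmental parameters; values below LLOQ set to zero for means; arithmetic mean ± SD.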

[2] = test system: bone turnover markers (P1NP, OC, serum NTX, CTX, urine NTX); test: Changes in trough values of bone turnover markers; assay type: in vivo, human; conditions: for GMRs (trough to baseline) of serum P1NP and serum OC: 6 weeks, then steady until day 43; for GMRs (trough to baseline) of serum NTX, serum CTX, and urine NTX: after the 6-week treatments
Procedure, shortened: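 Healthy postmenopausal women received sc synthetic human PTH 1-34 or saline placebo for 6 weeks. Markers were sampled pre-dose on days 1, 8, 15, 22, 29 and 36 and on day 43. Serum P1NP and CTX were measured by ECLIA, OC by IRMA, serum and urine NTX by ELISA; CTX only on days 1, 8, 29 and 43. Samples were assayed centrally. GMR of log-transformed trough to baseline, with 95% CI, by ANOVA per group.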

[3] = test system: healthy Japanese postmenopausal women; test: Safety: incidence of adverse events; assay type: in vivo, human; conditions: 6 weeks, n = 20
Procedure, shortened: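 Randomized, single-blind, saline placebo-controlled trial in healthy Japanese postmenopausal women, with sc dosing for 6 weeks. Adverse events came from self-report, interviews or other tests, with onset, severity, seriousness, outcome and drug relationship recorded. Coding used MedDRA v17.1 preferred terms. Vital signs, 12-lead ECG, haematology, blood biochemistry and urinalysis were also monitored.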

[4] = test system: patients with osteoporosis; conditions: TOWER trial, once-weekly 56.5 μg, cited from earlier work
[5] = test system: subjects in the safety assessment population; conditions: 24-month open-label once-weekly trial, cited from earlier work
[6] = test system: subjects of phase 2b trial; conditions: cited from earlier work
[7] = subjects with severe renal impairment (eGFR 15.0–29.9 mL/min/1.73 m^2); cited from earlier work
[8] = Cohort 1 BIW: 28.2 μg twice weekly sc, intervals 3, 4 days
[9] = Cohort 1 QW: 56.5 μg once weekly sc
[10] = Cohort 2 BIW: 28.2 μg twice weekly sc, intervals 2, 5 days
[11] = Cohort 3 BIW: 28.2 μg twice weekly sc, intervals 1, 6 days

## CC[C@H](C)[C@H](NC(=O)[C@H](CCC(=O)O)NC(=O)[C@H](CO)NC(=O)[C@@H](NC(=O)[C@@H](N)CO)C(C)C)C(=O)N[C@@H](CCC(N)=O)C(=O)N[C@@H](CC(C)C)C(=O)N[C@@H](CCSC)C(=O)N[C@@H](Cc1cnc[nH]1)C(=O)N[C@@H](CC(N)=O)C(=O)N[C@@H](CC(C)C)C(=O)NCC(=O)N[C@@H](CCCCN)C(=O)N[C@@H](Cc1cnc[nH]1)C(=O)N[C@@H](CC(C)C)C(=O)N[C@@H](CC(N)=O)C(=O)N[C@@H](CO)C(=O)N[C@@H](CCSC)C(=O)N[C@@H](CCC(=O)O)C(=O)N[C@@H](CCCN=C(N)N)C(=O)N[C@H](C(=O)N[C@@H](CCC(=O)O)C(=O)N[C@@H](Cc1c[nH]c2ccccc12)C(=O)N[C@@H](CC(C)C)C(=O)N[C@@H](CCCN=C(N)N)C(=O)N[C@@H](CCCCN)C(=O)N[C@@H](CCCCN)C(=O)N[C@@H](CC(C)C)C(=O)N[C@@H](CCC(N)=O)C(=O)N[C@@H](CC(=O)O)C(=O)N[C@H](C(=O)N[C@@H](Cc1cnc[nH]1)C(=O)N[C@@H](CC(N)=O)C(=O)N[C@@H](Cc1ccccc1)C(=O)O)C(C)C)C(C)C [teriparatide]
[1]; human, plasma, sc, 28.2 ug
  Tmax: ≤ 1 h
  half-life: 44.3 ± 6.12 min
[1]; multiple dosing of once-weekly 56.5 μg, 6 weeks
  accumulation of teriparatide acetate in plasma: no accumulation
[1]; twice-weekly 28.2-μg groups
  AUCinf and Cmax relative to the once-weekly 56.5-μg group: approximately half
[1]; twice-weekly 28.2-μg injection treatment, regardless of dosing intervals, 6 weeks
  accumulation in the plasma: not observed
[2]; all 3 twice-weekly 28.2-μg groups
  GMRs (trough to baseline) of serum P1NP and serum OC: similarly increased to day 29 or day 36
[2]; all twice-weekly 28.2-μg groups
  GMRs (trough to baseline) of serum NTX, serum CTX, and urine NTX: did not increase
[2]; once-weekly 56.5-μg group
  GMRs (trough to baseline) of serum P1NP and serum OC: similarly increased to day 29 or day 36
  GMRs (trough to baseline) of serum NTX, serum CTX, and urine NTX: did not increase
[3]; [8]
  Abdominal pain: 0 (0.0) number of subjects (%)
  Adverse events, Total: 12 (60.0) number of subjects (%)
  Alanine aminotransferase increased: 0 (0.0) number of subjects (%)
  Arthralgia: 0 (0.0) number of subjects (%)
  Aspartate aminotransferase increased: 0 (0.0) number of subjects (%)
  Blood pressure decreased: 0 (0.0) number of subjects (%)
  Chest discomfort: 0 (0.0) number of subjects (%)
  Constipation: 0 (0.0) number of subjects (%)
  Dizziness: 1 (5.0) number of subjects (%)
  Dyspepsia: 1 (5.0) number of subjects (%)
  Feeling abnormal: 0 (0.0) number of subjects (%)
  Fractured coccyx: 1 (5.0) number of subjects (%)
  Gamma-glutamyltransferase increased: 0 (0.0) number of subjects (%)
  Headache: 5 (25.0) number of subjects (%)
  Injection site erythema: 2 (10.0) number of subjects (%)
  Malaise: 2 (10.0) number of subjects (%)
  Nasopharyngitis: 0 (0.0) number of subjects (%)
  Nausea: 9 (45.0) number of subjects (%)
  Pruritus: 0 (0.0) number of subjects (%)
  Rash: 0 (0.0) number of subjects (%)
  Somnolence: 0 (0.0) number of subjects (%)
  Vomiting: 4 (20.0) number of subjects (%)
[3]; [9]
  Abdominal pain: 0 (0.0) number of subjects (%)
  Adverse events, Total: 18 (90.0) number of subjects (%)
  Alanine aminotransferase increased: 2 (10.0) number of subjects (%)
  Arthralgia: 1 (5.0) number of subjects (%)
  Aspartate aminotransferase increased: 1 (5.0) number of subjects (%)
  Blood pressure decreased: 1 (5.0) number of subjects (%)
  Chest discomfort: 0 (0.0) number of subjects (%)
  Constipation: 1 (5.0) number of subjects (%)
  Dizziness: 3 (15.0) number of subjects (%)
  Dyspepsia: 0 (0.0) number of subjects (%)
  Feeling abnormal: 0 (0.0) number of subjects (%)
  Fractured coccyx: 0 (0.0) number of subjects (%)
  Gamma-glutamyltransferase increased: 1 (5.0) number of subjects (%)
  Headache: 15 (75.0) number of subjects (%)
  Injection site erythema: 2 (10.0) number of subjects (%)
  Malaise: 4 (20.0) number of subjects (%)
  Nasopharyngitis: 0 (0.0) number of subjects (%)
  Nausea: 18 (90.0) number of subjects (%)
  Pruritus: 0 (0.0) number of subjects (%)
  Rash: 0 (0.0) number of subjects (%)
  Somnolence: 1 (5.0) number of subjects (%)
  Vomiting: 14 (70.0) number of subjects (%)
[3]; [10]
  Abdominal pain: 1 (5.0) number of subjects (%)
  Adverse events, Total: 12 (60.0) number of subjects (%)
  Alanine aminotransferase increased: 0 (0.0) number of subjects (%)
  Arthralgia: 0 (0.0) number of subjects (%)
  Aspartate aminotransferase increased: 0 (0.0) number of subjects (%)
  Blood pressure decreased: 0 (0.0) number of subjects (%)
  Chest discomfort: 1 (5.0) number of subjects (%)
  Constipation: 0 (0.0) number of subjects (%)
  Dizziness: 0 (0.0) number of subjects (%)
  Dyspepsia: 0 (0.0) number of subjects (%)
  Feeling abnormal: 1 (5.0) number of subjects (%)
  Fractured coccyx: 0 (0.0) number of subjects (%)
  Gamma-glutamyltransferase increased: 0 (0.0) number of subjects (%)
  Headache: 4 (20.0) number of subjects (%)
  Injection site erythema: 3 (15.0) number of subjects (%)
  Malaise: 0 (0.0) number of subjects (%)
  Nasopharyngitis: 1 (5.0) number of subjects (%)
  Nausea: 10 (50.0) number of subjects (%)
  Pruritus: 0 (0.0) number of subjects (%)
  Rash: 0 (0.0) number of subjects (%)
  Somnolence: 0 (0.0) number of subjects (%)
  Vomiting: 5 (25.0) number of subjects (%)
[3]; [11]
  Abdominal pain: 0 (0.0) number of subjects (%)
  Adverse events, Total: 16 (80.0) number of subjects (%)
  Alanine aminotransferase increased: 0 (0.0) number of subjects (%)
  Arthralgia: 0 (0.0) number of subjects (%)
  Aspartate aminotransferase increased: 0 (0.0) number of subjects (%)
  Blood pressure decreased: 0 (0.0) number of subjects (%)
  Chest discomfort: 0 (0.0) number of subjects (%)
  Constipation: 0 (0.0) number of subjects (%)
  Dizziness: 0 (0.0) number of subjects (%)
  Dyspepsia: 0 (0.0) number of subjects (%)
  Feeling abnormal: 0 (0.0) number of subjects (%)
  Fractured coccyx: 0 (0.0) number of subjects (%)
  Gamma-glutamyltransferase increased: 0 (0.0) number of subjects (%)
  Headache: 6 (30.0) number of subjects (%)
  Injection site erythema: 13 (65.0) number of subjects (%)
  Malaise: 0 (0.0) number of subjects (%)
  Nasopharyngitis: 0 (0.0) number of subjects (%)
  Nausea: 10 (50.0) number of subjects (%)
  Pruritus: 1 (5.0) number of subjects (%)
  Rash: 1 (5.0) number of subjects (%)
  Somnolence: 0 (0.0) number of subjects (%)
  Vomiting: 6 (30.0) number of subjects (%)
[4]; 271 of 290 subjects
  adverse events, subjects affected: 93.4%
[4]; n = 21 of 290
  Malaise: 7.2%
[4]; n = 22 of 290
  abdominal discomfort: 7.6%
[4]; n = 33 of 290
  Vomiting: 11.4%
[4]; n = 39 of 290
  Headache: 13.4%
[4]; n = 59 of 290
  Nausea: 20.3%
[5]; 181 of 189 subjects
  adverse events, subjects affected: 95.8%
[5]; n = 25 of 189
  abdominal discomfort: 13.2%
[5]; n = 33 of 189
  Malaise: 17.5%
[5]; n = 37 of 189
  Headache: 19.6%
[5]; n = 42 of 189
  Vomiting: 22.2%
[5]; n = 69 of 189
  Nausea: 36.5%
[6]; once-weekly 14.1-μg dosing group, 14 of 73 subjects
  Incidence of adverse events: 19.2%
[6]; once-weekly 14.1-μg group, 4 of 73 patients
  frequency of nausea: 5.5%
[6]; once-weekly 28.2-μg dosing group, 14 of 75
  Incidence of adverse events: 18.7%
[6]; once-weekly 28.2-μg group, 7 of 75
  frequency of nausea: 9.3%
[6]; once-weekly 56.5-μg dosing group, 30 of 72
  Incidence of adverse events: 41.7%
[6]; once-weekly 56.5-μg group, 15 of 72
  frequency of nausea: 20.8%
[7]
  elimination half-life: significantly prolonged

Reference: publication PMC7004090 (Clinical Pharmacology in Drug Development, 2019)
